# Experiments:
# [1] = tested on: Staphylococcus aureus; test: Antimicrobial activity against wild type community-acquired methicillin-resistant Staphylococcus aureus MW2 serotype USA400 by microdilution method; format: functional
# In short: (§1)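 Broth microdilution MIC per CLSI guidelines, inoculum 5 x 10^5 CFU/ml, confirmed by plating serial dilutions. Run in triplicate; three independent clones per mutant. Reported as the median of at least three independent experiments. MBC: clear wells plated onto drug-free tryptic soy agar, 37°C, 24 and 48 h. pEPSA5-carrying strains tested with and without xylose, no chloramphenicol.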
# [2] = tested on: Staphylococcus aureus; test: Antimicrobial activity against community-acquired pbp3-deficient Staphylococcus aureus MW2 serotype USA400 by microdilution method; format: functional; in short: as §1
# [3] = tested on: Staphylococcus aureus; test: Antimicrobial activity against community-acquired pbp4-deficient Staphylococcus aureus MW2 serotype USA400 by microdilution method; format: functional; in short: as §1
# [4] = tested on: Staphylococcus aureus; test: Antimicrobial activity against community-acquired pbp3/4-deficient Staphylococcus aureus MW2 serotype USA400 by microdilution method; format: functional; in short: as §1
# [5] = tested on: Staphylococcus aureus; test: Antimicrobial activity against community-acquired pbp4::pbp4-deficient Staphylococcus aureus MW2 serotype USA400 by microdilution method; format: functional; in short: as §1
# [6] = tested on: Staphylococcus aureus; test: Antimicrobial activity against wild type community-acquired methicillin-resistant Staphylococcus aureus MW2 ex serotype USA400 by microdilution method; format: functional
# In short: (§2)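 Broth microdilution MIC per CLSI guidelines, inoculum 5 x 10^5 CFU/ml, confirmed by plating serial dilutions. Run in triplicate; three independent clones per mutant. Reported as the median of at least three independent experiments.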
# [7] = tested on: Staphylococcus aureus; test: Antimicrobial activity against community-acquired pbp3-deficient Staphylococcus aureus MW2 ex serotype USA400 by microdilution method; format: functional; in short: as §2
# [8] = tested on: Staphylococcus aureus; test: Antimicrobial activity against community-acquired pbp4-deficient Staphylococcus aureus MW2 ex serotype USA400 by microdilution method; format: functional; in short: as §1
# [9] = tested on: Staphylococcus aureus; test: Antimicrobial activity against community-acquired pbp3/4-deficient Staphylococcus aureus MW2 ex serotype USA400 by microdilution method; format: functional; in short: as §1
# [10] = tested on: Staphylococcus aureus; test: Antimicrobial activity against wild type community-acquired methicillin-resistant Staphylococcus aureus USA300 by microdilution method; format: functional; in short: as §1
# [11] = tested on: Staphylococcus aureus; test: Antimicrobial activity against community-acquired pbp4-deficient Staphylococcus aureus USA300 by microdilution method; format: functional; in short: as §1
# [12] = tested on: Staphylococcus aureus; test: Antimicrobial activity against community-acquired pbp4::pbp4-deficient Staphylococcus aureus USA300 by microdilution method; format: functional; in short: as §1
# [13] = tested on: Staphylococcus aureus; test: Antimicrobial activity against wild type hospital-acquired methicillin-resistant Staphylococcus aureus COL serotype USA500 by microdilution method; format: functional; in short: as §1
# [14] = tested on: Staphylococcus aureus; test: Antimicrobial activity against hospital-acquired pbp3-deficient Staphylococcus aureus COL serotype USA500 by microdilution method; format: functional; in short: as §1
# [15] = tested on: Staphylococcus aureus; test: Antimicrobial activity against hospital-acquired pbp4-deficient Staphylococcus aureus COL serotype USA500 by microdilution method; format: functional; in short: as §1
# [16] = tested on: Staphylococcus aureus; test: Antimicrobial activity against hospital-acquired pbp3/4-deficient Staphylococcus aureus COL serotype USA500 by microdilution method; format: functional; in short: as §1
# [17] = Antimicrobial activity against wild type hospital-acquired methicillin-resistant Staphylococcus aureus N315 serotype USA100 by microdilution method; format: functional, Staphylococcus aureus subsp. aureus N315; in short: as §1
# [18] = Antimicrobial activity against hospital-acquired pbp4-deficient Staphylococcus aureus N315 serotype USA100 by microdilution method; format: functional, Staphylococcus aureus subsp. aureus N315; in short: as §2
# [19] = Antimicrobial activity against wild type hospital-acquired methicillin-resistant vancomycin-intermediate Staphylococcus aureus Mu50 serotype USA100 by microdilution method; format: functional, Staphylococcus aureus subsp. aureus Mu50; in short: as §1
# [20] = Antimicrobial activity against hospital-acquired pbp4-deficient Staphylococcus aureus Mu50 serotype USA100 by microdilution method; format: functional, Staphylococcus aureus subsp. aureus Mu50; in short: as §1
# [21] = tested on: Staphylococcus aureus; test: Antimicrobial activity against wild type community-acquired methicillin-resistant Staphylococcus aureus MW2 (USA400) after 48 hrs by microdilution method; format: functional
# [22] = tested on: Staphylococcus aureus; test: Antimicrobial activity against wild type community-acquired methicillin-resistant Staphylococcus aureus USA300 after 48 hrs by microdilution method; format: functional; conditions: USA300, 48 h
# [23] = tested on: Staphylococcus aureus; test: Antimicrobial activity against wild type hospital-acquired methicillin-resistant Staphylococcus aureus COL after 48 hrs by microdilution method; format: functional
# [24] = tested on: Staphylococcus aureus; test: Antimicrobial activity against wild type hospital-acquired methicillin-resistant Staphylococcus aureus 252 after 48 hrs by microdilution method; format: functional; conditions: Staphylococcus aureus, 252, 48 h
# [25] = tested on: Staphylococcus aureus; test: Antimicrobial activity against wild type hospital-acquired methicillin-resistant vancomycin-intermediate Staphylococcus aureus Mu50 after 48 hrs by microdilution method; format: functional; conditions: Mu50, 48 h
# [26] = tested on: Staphylococcus aureus; test: Antimicrobial activity against community-acquired pbp4-deficient Staphylococcus aureus MW2 serotype USA400 by microdilution method relative to wild type; format: functional
# In short: (§3)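 Broth microdilution MIC per CLSI, inoculum 5 x 10^5 CFU/ml, inoculum confirmed by plating serial dilutions. Three independent clones tested per mutant, each in triplicate. Reported value is the median of at least three independent experiments. MBC obtained by plating clear wells onto drug-free tryptic soy agar, incubated 37°C for 24 and 48 h.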
# [27] = tested on: Staphylococcus aureus; test: Antimicrobial activity against community-acquired pbp4-deficient Staphylococcus aureus USA300 by microdilution method relative to wild type; format: functional; in short: as §3
Compound,MIC [1] [µg/mL],MIC [2] [µg/mL],MIC [3] [µg/mL],MIC [4] [µg/mL],MIC [5] [µg/mL],MIC [6] [µg/mL],MIC [7] [µg/mL],MIC [8] [µg/mL],MIC [9] [µg/mL],MIC [10] [µg/mL],MIC [11] [µg/mL],MIC [12] [µg/mL],MIC [13] [µg/mL],MIC [14] [µg/mL],MIC [15] [µg/mL],MIC [16] [µg/mL],MIC [17] [µg/mL],MIC [18] [µg/mL],MIC [19] [µg/mL],MIC [20] [µg/mL],also measured
CO[C@@]1(NC(=O)Cc2cccs2)C(=O)N2C(C(=O)O)=C(COC(N)=O)CS[C@@H]21 [CEFOXITIN],64,64,64,64,64,16,32,16,32,64,64,64,128,128,128,128,64,64,256,256,MBC [21]: > 256 µg/mL; MBC [22]: > 256 µg/mL; MBC [23]: > 256 µg/mL; MBC [24]: > 256 µg/mL; MBC [25]: > 256 µg/mL
CCOc1ccc2ccccc2c1C(=O)N[C@@H]1C(=O)N2[C@@H]1SC(C)(C)[C@@H]2C(=O)O [NAFCILLIN],16,16,1,1,16,16,16,1,1,16,1,16,64,64,64,64,64,64,256,256,fold change (FC) [26]: 16; fold change (FC) [27]: 16
Cc1onc(-c2ccccc2)c1C(=O)N[C@@H]1C(=O)N2[C@@H]1SC(C)(C)[C@@H]2C(=O)O [OXACILLIN],,64,4,4,64,,,2,1,64,4,64,64,256,256,256,256,,256,256,fold change (FC) [27]: 16; MBC [21]: 256 µg/mL; MBC [22]: 256 µg/mL; MBC [23]: > 256 µg/mL; MBC [24]: > 256 µg/mL; MBC [25]: > 256 µg/mL
